Assay results from ChEMBL document CHEMBL1129348, “Effects of modifications of residues in position 3 of dynorphin A(1-11)-NH2 on kappa receptor selectivity and potency” (J Med Chem, 1996).

Experiments:
[1] = Ratio between IC50 of GPI and GPB; type: functional
Mu-type opioid receptor = Mu-type opioid receptor (Cavia porcellus, UniProt P97266); experiment: Inhibition of binding [3H]DAMGO at Opioid receptor mu 1 of guinea pig brain membrane (GPB) homogenates.
In short: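 Membranes from whole brains of adult male guinea pigs (200–400 g). Displacement of [3H]DAMGO at 1.0 nM for mu sites, with 180 min incubation. Values come from at least three independent measurements and are given as mean ± SEM.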

[2] = test system: Opioid receptors delta & kappa (Cavia porcellus); experiment: Selectivity ratio between delta and kappa opioid receptor from guinea pig brain homogenate
Cavia porcellus [3] = organism: Cavia porcellus; experiment: Compound was evaluated for its ability to inhibit the electrically evoked contraction of the guinea pig ileum(GPI).at concentration of 60 uM; type: functional
[4] = test system: Opioid receptors mu & kappa (Cavia porcellus); experiment: Selectivity ratio between mu and kappa opioid receptor from guinea pig brain homogenate
[5] = molecular target: Kappa-type opioid receptor (Cavia porcellus, UniProt P41144); experiment: Inhibition of binding [3H][…] at Opioid receptor kappa 1 of guinea pig brain membrane (GPB) homogenates.
In short: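 Whole-brain membranes from adult male guinea pigs (200–400 g) were used. Mean ± SEM of three or more independent measurements.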

Cavia porcellus [6] = organism: Cavia porcellus; experiment: Evaluated for its ability to inhibit the electrically evoked contraction of the guinea pig ileum(GPI).; type: functional
In short: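 Strips of guinea pig ileum longitudinal muscle–myenteric plexus were electrically stimulated and inhibition of contraction was recorded. IC50 and its standard error came from fitting mean data to the Hill equation by nonlinear least squares. Selected analogues were retested with 1000 nM CTAP as mu antagonist to look for a shift.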

Cavia porcellus [7] = organism: Cavia porcellus; experiment: Ability to inhibit the electrically evoked contraction of the guinea pig ileum(GPI).at concentration of 30 uM; type: functional
[8] = molecular target: Delta-type opioid receptor (Mus musculus) (UniProt P32300); experiment: Agonistic activity towards Opioid receptor delta 1 was determined by evaluating the inhibitory activity towards electrically stimulated mouse vas deferens; settings: concentration not given here
Cavia porcellus [9] = organism: Cavia porcellus; experiment: Ability to inhibit the electrically evoked contraction of the guinea pig ileum(GPI)at concentration of 30 uM; type: functional
Cavia porcellus [10] = organism: Cavia porcellus; experiment: Ability to inhibit the electrically evoked contraction of the guinea pig ileum(GPI).at concentration of 60 uM; type: functional

Chain of Kappa-type opioid receptor (P41144 whole entry): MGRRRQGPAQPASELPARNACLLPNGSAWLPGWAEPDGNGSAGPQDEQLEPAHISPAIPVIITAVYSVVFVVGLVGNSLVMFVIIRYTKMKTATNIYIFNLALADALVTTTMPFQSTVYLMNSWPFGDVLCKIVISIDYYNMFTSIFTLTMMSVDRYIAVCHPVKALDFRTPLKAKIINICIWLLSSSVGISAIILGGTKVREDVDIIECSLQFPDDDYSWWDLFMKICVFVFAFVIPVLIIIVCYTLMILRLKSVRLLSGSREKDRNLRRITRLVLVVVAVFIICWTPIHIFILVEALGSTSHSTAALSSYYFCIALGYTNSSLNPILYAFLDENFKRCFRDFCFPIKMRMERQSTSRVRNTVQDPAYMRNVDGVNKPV
Chain of Mu-type opioid receptor (P97266 whole entry): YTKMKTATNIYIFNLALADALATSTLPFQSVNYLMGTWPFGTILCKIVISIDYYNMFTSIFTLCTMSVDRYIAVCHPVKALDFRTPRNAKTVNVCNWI
Chain of Delta-type opioid receptor (Mus musculus) (P32300 whole entry, looked up): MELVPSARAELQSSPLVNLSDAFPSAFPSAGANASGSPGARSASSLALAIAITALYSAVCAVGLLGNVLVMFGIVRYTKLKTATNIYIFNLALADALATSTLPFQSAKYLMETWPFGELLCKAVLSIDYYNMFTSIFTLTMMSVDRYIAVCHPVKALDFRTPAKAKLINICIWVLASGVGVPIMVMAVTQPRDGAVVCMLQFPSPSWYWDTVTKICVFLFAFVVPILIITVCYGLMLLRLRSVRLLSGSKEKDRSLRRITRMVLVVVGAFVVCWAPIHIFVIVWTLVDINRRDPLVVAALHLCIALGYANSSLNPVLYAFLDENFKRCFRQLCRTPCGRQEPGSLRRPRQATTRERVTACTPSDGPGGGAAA

SMILES | Ratio [1] | IC50 (Mu-type opioid receptor) | Ratio [2] | Inhibition (Cavia porcellus [3]) | Ratio [4] | IC50 [5] | IC50 (Cavia porcellus [6]) | inhibition at 30 µM (Cavia porcellus [7]) | inhibition [8] | inhibition at 30 µM (Cavia porcellus [9]) | inhibition at 60 µM (Cavia porcellus [10])
CC[C@@H](C)[C@@H](NC(=O)CNC(=O)[C@@H](N)Cc1ccc(O)cc1)C(=O)N[C@@H](Cc1ccccc1)C(=O)N[C@@H](CC(C)C)C(=O)N[C@@H](CCCN=C(N)N)C(=O)N[C@@H](CCCN=C(N)N)C(=O)N[C@H](C(=O)N[C@@H](CCCN=C(N)N)C(=O)N1CCC[C@H]1C(=O)N[C@@H](CCCCN)C(N)=O)[C@@H](C)CC | > 1100 | 1030 nM | 260 | 5.7% | 19 | 55 nM | – | – | – | – | –
CC[C@H](C)[C@H](NC(=O)[C@H](CCCN=C(N)N)NC(=O)[C@H](CCCN=C(N)N)NC(=O)[C@H](CC(C)C)NC(=O)[C@H](Cc1ccccc1)NC(=O)[C@@H](Cc1ccccc1)NC(=O)CNC(=O)[C@@H](N)Cc1ccc(O)cc1)C(=O)N[C@@H](CCCN=C(N)N)C(=O)N1CCC[C@H]1C(=O)N[C@@H](CCCCN)C(N)=O | 62 | 86 nM | 125 | – | 15 | 5.9 nM | 370 nM | – | – | – | –
CC[C@H](C)[C@H](NC(=O)[C@H](CCCN=C(N)N)NC(=O)[C@H](CCCN=C(N)N)NC(=O)[C@H](CC(C)C)NC(=O)[C@H](Cc1ccccc1)NC(=O)[C@H](CCCCN)NC(=O)CNC(=O)[C@@H](N)Cc1ccc(O)cc1)C(=O)N[C@@H](CCCN=C(N)N)C(=O)N1CCC[C@H]1C(=O)N[C@@H](CCCCN)C(N)=O | > 120 | 7400 nM | > 330 | – | 31 | 240 nM | – | 15.6% | 30% | – | –
CC[C@H](C)[C@H](NC(=O)[C@H](CCCN=C(N)N)NC(=O)[C@H](CCCN=C(N)N)NC(=O)[C@H](CC(C)C)NC(=O)[C@H](Cc1ccccc1)NC(=O)[C@@H](CCCCN)NC(=O)CNC(=O)[C@@H](N)Cc1ccc(O)cc1)C(=O)N[C@@H](CCCN=C(N)N)C(=O)N1CCC[C@H]1C(=O)N[C@@H](CCCCN)C(N)=O | 55 | – | 42 | – | 5 | – | 21000 nM | – | – | – | –
CC[C@H](C)[C@H](NC(=O)[C@H](CCCN=C(N)N)NC(=O)[C@H](CCCN=C(N)N)NC(=O)[C@H](CC(C)C)NC(=O)[C@H](Cc1ccccc1)NC(=O)[C@@H](CCCN=C(N)N)NC(=O)CNC(=O)[C@@H](N)Cc1ccc(O)cc1)C(=O)N[C@@H](CCCN=C(N)N)C(=O)N1CCC[C@H]1C(=O)N[C@@H](CCCCN)C(N)=O | > 260 | – | > 260 | – | 22 | – | – | – | – | – | –
CC[C@H](C)[C@H](NC(=O)[C@H](CCCN=C(N)N)NC(=O)[C@H](CCCN=C(N)N)NC(=O)[C@H](CC(C)C)NC(=O)[C@H](Cc1ccccc1)NC(=O)[C@@H](CCC(=O)O)NC(=O)CNC(=O)[C@@H](N)Cc1ccc(O)cc1)C(=O)N[C@@H](CCCN=C(N)N)C(=O)N1CCC[C@H]1C(=O)N[C@@H](CCCCN)C(N)=O | 5 | – | 12 | – | 2.3 | – | 5700 nM | – | – | – | –
CC[C@H](C)[C@H](NC(=O)[C@H](CCCN=C(N)N)NC(=O)[C@H](CCCN=C(N)N)NC(=O)[C@H](CC(C)C)NC(=O)[C@H](Cc1ccccc1)NC(=O)[C@H](Cc1ccccc1)NC(=O)CNC(=O)[C@@H](N)Cc1ccc(O)cc1)C(=O)N[C@@H](CCCN=C(N)N)C(=O)N1CCC[C@H]1C(=O)N[C@@H](CCCCN)C(N)=O | 1.2 | 27.1 nM | 315 | – | 30 | 0.89 nM | 1.1 nM | – | – | – | –
CC[C@H](C)[C@H](NC(=O)[C@H](CCCN=C(N)N)NC(=O)[C@H](CCCN=C(N)N)NC(=O)[C@H](CC(C)C)NC(=O)[C@H](Cc1ccccc1)NC(=O)[C@@H](NC(=O)CNC(=O)[C@@H](N)Cc1ccc(O)cc1)[C@@H](C)c1ccccc1)C(=O)N[C@@H](CCCN=C(N)N)C(=O)N1CCC[C@H]1C(=O)N[C@@H](CCCCN)C(N)=O | 18 | 1350 nM | 13 | – | 11 | 121 nM | 2190 nM | – | – | – | –
CC[C@H](C)[C@H](NC(=O)[C@H](CCCN=C(N)N)NC(=O)[C@H](CCCN=C(N)N)NC(=O)[C@H](CC(C)C)NC(=O)[C@H](Cc1ccccc1)NC(=O)[C@H](CCC(=O)O)NC(=O)CNC(=O)[C@@H](N)Cc1ccc(O)cc1)C(=O)N[C@@H](CCCN=C(N)N)C(=O)N1CCC[C@H]1C(=O)N[C@@H](CCCCN)C(N)=O | > 200 | 6600 nM | 20 | – | 44 | 150 nM | – | – | – | 48% | –
CC[C@H](C)[C@H](NC(=O)[C@H](CCCN=C(N)N)NC(=O)[C@H](CCCN=C(N)N)NC(=O)[C@H](CC(C)C)NC(=O)[C@H](Cc1ccccc1)NC(=O)[C@@H](Cc1ccc(O)cc1)NC(=O)CNC(=O)[C@@H](N)Cc1ccc(O)cc1)C(=O)N[C@@H](CCCN=C(N)N)C(=O)N1CCC[C@H]1C(=O)N[C@@H](CCCCN)C(N)=O | > 2600 | 650 nM | – | – | – | 23.1 nM | – | – | – | – | 41.7%
CC[C@H](C)[C@H](NC(=O)[C@H](CCCNC(=N)N)NC(=O)[C@H](CCCNC(=N)N)NC(=O)[C@H](CC(C)C)NC(=O)[C@H](Cc1ccccc1)NC(=O)[C@@H](CCC(=O)O)NC(=O)CNC(=O)[C@@H](N)Cc1ccc(O)cc1)C(=O)N[C@@H](CCCNC(=N)N)C(=O)N1CCC[C@H]1C(=O)N[C@@H](CCCCN)C(N)=O | – | 2500 nM | – | – | – | 1100 nM | – | – | – | – | –
CC[C@H](C)[C@H](NC(=O)[C@H](CCCN=C(N)N)NC(=O)[C@H](CCCN=C(N)N)NC(=O)[C@H](CC(C)C)NC(=O)[C@H](Cc1ccccc1)NC(=O)[C@H](Cc1ccc(O)cc1)NC(=O)CNC(=O)[C@@H](N)Cc1ccc(O)cc1)C(=O)N[C@@H](CCCN=C(N)N)C(=O)N1CCC[C@H]1C(=O)N[C@@H](CCCCN)C(N)=O | 25 | 290 nM | – | – | – | 8.9 nM | 220 nM | – | – | – | –
CC[C@H](C)[C@H](NC(=O)[C@H](CCCN=C(N)N)NC(=O)[C@H](CCCN=C(N)N)NC(=O)[C@H](CC(C)C)NC(=O)[C@H](Cc1ccccc1)NC(=O)CNC(=O)CNC(=O)[C@@H](N)Cc1ccc(O)cc1)C(=O)N[C@@H](CCCN=C(N)N)C(=O)N1CCC[C@H]1C(=O)N[C@@H](CCCCN)C(N)=O | – | – | – | – | – | – | 1 nM | – | – | – | –
CC[C@H](C)[C@H](NC(=O)CNC(=O)[C@@H](N)Cc1ccc(O)cc1)C(=O)N[C@@H](Cc1ccccc1)C(=O)N[C@@H](CC(C)C)C(=O)N[C@@H](CCCN=C(N)N)C(=O)N[C@@H](CCCN=C(N)N)C(=O)N[C@H](C(=O)N[C@@H](CCCN=C(N)N)C(=O)N1CCC[C@H]1C(=O)N[C@@H](CCCCN)C(N)=O)[C@@H](C)CC | 12 | 860 nM | – | – | 22 | 40 nM | 460 nM | – | – | – | –
CC[C@H](C)[C@H](NC(=O)[C@H](CCCNC(=N)N)NC(=O)[C@H](CCCNC(=N)N)NC(=O)[C@H](CC(C)C)NC(=O)[C@H](Cc1ccccc1)NC(=O)[C@@H](CCCCN)NC(=O)CNC(=O)[C@@H](N)Cc1ccc(O)cc1)C(=O)N[C@@H](CCCNC(=N)N)C(=O)N1CCC[C@H]1C(=O)N[C@@H](CCCCN)C(N)=O | – | 1900 nM | – | – | – | 380 nM | – | – | – | – | –
CC[C@H](C)[C@H](NC(=O)[C@H](CCCN=C(N)N)NC(=O)[C@H](CCCN=C(N)N)NC(=O)[C@H](CC(C)C)NC(=O)[C@H](Cc1ccccc1)NC(=O)[C@H](NC(=O)CNC(=O)[C@@H](N)Cc1ccc(O)cc1)[C@@H](C)c1ccccc1)C(=O)N[C@@H](CCCN=C(N)N)C(=O)N1CCC[C@H]1C(=O)N[C@@H](CCCCN)C(N)=O | 467 | 112 nM | 112 | – | 20 | 6 nM | 2800 nM | – | – | – | –
CC[C@H](C)[C@H](NC(=O)[C@H](CCCN=C(N)N)NC(=O)[C@H](CCCN=C(N)N)NC(=O)[C@H](CC(C)C)NC(=O)[C@H](Cc1ccccc1)NC(=O)[C@@H](NC(=O)CNC(=O)[C@@H](N)Cc1ccc(O)cc1)[C@@H](C)c1c(C)cccc1C)C(=O)N[C@@H](CCCN=C(N)N)C(=O)N1CCC[C@H]1C(=O)N[C@@H](CCCCN)C(N)=O | 360 | 2800 nM | – | – | – | 113 nM | 40800 nM | – | – | – | –
